# Compounds with a hit are over-represented: about 1.2% of the library has one in this group of screens.
# CRFBP-R2 block – CRF-BP/CRF-R2 complex antagonism | HEK293 CRF-R2/CRF-BP, CRF-induced calcium fluorescence | inhibition, % at 11.8 µM | hit rate 0.59% among 350,000 | AID 588475;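 active = inhibition of the ligand-induced calcium signal above about 50% at the single tested concentration, limit read from the data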
# CRFBP-R2 agonist – agonists of human CRF-binding protein/CRF-R2 receptor complex | HEK293 CRF-R2/CRF-BP, calcium dye fluorescence (FLIPR); percent of saturating CRF peptide response | activation, % at 13.2 µM | hit rate 0.46% among 350,000 | AID 588473;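 active = activation of at least 50%, plus an integration ratio under a set limit after plate pattern correction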;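 also: plate controls were neutral control wells without compound for no effect and CRF at EC100 for full effect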
# TRPML3 ag – human mucolipin-3 channel agonism | Q8TDD5 | HEK293 TRPML3-YFP, Fluo-8 calcium fluorescence; 100% = the carbachol control signal | activation, % at 3 µM | hit rate 0.29% among 220,000;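 active = activation above its plate's cutoff, the mean activation of the plate's test wells plus 3 SD, cut at about 12% in these data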;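 also: 0% = DMSO only wells and 100% = carbachol wells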
# Target sequence (Q8TDD5 whole entry, looked up): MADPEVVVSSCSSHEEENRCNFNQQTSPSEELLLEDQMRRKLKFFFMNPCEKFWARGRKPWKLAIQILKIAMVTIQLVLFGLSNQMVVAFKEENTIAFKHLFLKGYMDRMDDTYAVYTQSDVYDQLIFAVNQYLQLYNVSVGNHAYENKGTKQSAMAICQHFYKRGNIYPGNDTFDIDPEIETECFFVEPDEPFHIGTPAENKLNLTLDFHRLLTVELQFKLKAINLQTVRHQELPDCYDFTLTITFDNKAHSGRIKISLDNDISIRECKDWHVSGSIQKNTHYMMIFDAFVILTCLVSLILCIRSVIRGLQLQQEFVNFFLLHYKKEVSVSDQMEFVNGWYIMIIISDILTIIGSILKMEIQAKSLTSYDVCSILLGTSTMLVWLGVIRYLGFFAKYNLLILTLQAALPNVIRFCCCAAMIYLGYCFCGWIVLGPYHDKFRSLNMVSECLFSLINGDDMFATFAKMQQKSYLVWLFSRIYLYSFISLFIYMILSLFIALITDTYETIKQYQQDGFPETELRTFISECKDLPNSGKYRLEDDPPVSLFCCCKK
#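 Test system: HEK293 cells stably carrying human TRPML3-YFP; Doses: single dose, 3 µM final nominal compound, 0.3% DMSO final; Schedule: dye loading 1 h 37 °C then 30 min ambient, 125 s read; Technique: Fluo-8 calcium fluorescence; Benchmarks: high control carbachol 87 µM, low control DMSO.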
# TRPN1 ag – zebrafish TRPN1 (NompC) channel agonism; hit rate 0.18% among 220,000; AID 1424; HEK293 zebrafish TRPN1-YFP, Fluo-8 calcium fluorescence; 100% = response to 87 µM carbachol; activation, % at 3 µM;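 active = activation above its plate's cutoff, the mean activation of test wells on that plate plus 3 SD, cut at about 19% in these data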;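 also: 0% = DMSO alone and 100% = 87 µM carbachol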
#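 System: zebrafish TRPN1-YFP in HEK293 cells / Dosing: 3 µM single point / Timing: dye loading 1 h at 37 °C, then 30 min room temperature / Signal: Fluo-8 calcium fluorescence, excitation 470-495 nm, emission 515-575 nm / Read-out basis: percent activation from peak over basal fluorescence ratio, control-normalized / Control set: high carbachol 87 µM, low DMSO alone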
# Active calls of the source: *; . = no result shown.
SMILES,CRFBP-R2 block,CRFBP-R2 agonist,TRPML3 ag,TRPN1 ag
CC(C)OCc1c(C(=O)OC/C(O)=C(\C#N)c2nc3ccccc3[nH]2)oc2ccccc12,62.3*,3.6,1.4,0.4
N#C/C(=C\c1ccccn1)c1nc2ccccc2s1,-221.9,81.7*,7.5,26.2*
CCc1nc2c(c(=O)c3ccccc3n2C)c(=O)n1C1CCCCCC1,-174.8,226.3*,17.6*,19.1*
CN1C(=O)CC(c2cn(Cc3ccccc3)c3ccccc23)C1=O (stereo not given),3.5,2.2,0.3,0.4
CC1(C)CC(=O)C(C2C3=C(CC(C)(C)CC3=O)Oc3ccc4ccccc4c32)C(=O)C1 (stereo not given),81.2*,25.6,0.7,0.7
C=CC[C@H](CC(=O)NCCO)C(=O)NC[C@H](OC(=O)[C@@H](CC=C)Cc1ccc(F)cc1)c1ccccc1,-7.8,0.8,.,.
COC1CC(=O)C2OC(c3ccccc3)OCC2O1 (stereo not given),-22.0,-1.3,.,.
Cc1ccccc1-n1ncc2c(SCC(=O)N3c4ccccc4CC3C)ncnc21 (stereo not given),54.4*,7.5,0.5,0.3
Cc1cc(S(=O)(=O)NCC2CCCO2)c(C)cc1Br (stereo not given),-7.4,0.7,.,.
O=[N+]([O-])c1cccc(/C=N\N=C2c3ccccc3-c3ccccc32)c1O,57.9*,-3.1,0.3,-0.1
CN(c1ccc(OCC(=O)OCc2nnc(-c3ccccc3)o2)cc1)S(=O)(=O)c1ccc(Cl)cc1,-10.4,2.7,.,.
CC(C)(C)c1ccc(C(=O)CS(=O)(=O)c2ccccc2)cc1,77.4*,3.7,-0.3,-1.2
CCN1CCN(Cc2c(O)ccc3c(=O)c(-c4ccccc4OC)coc23)CC1,-6.4,0.7,0.6,-0.3
COc1ccc(-c2csc(NC3=NCCCCC3)n2)cc1,-14.9,2.1,-0.2,-2.7
Cc1ccccc1-n1cc(C(=O)c2cc(Cl)ccc2O)cc(C#N)c1=O,-13.9,-1.5,2.3,2.9
Fc1ccc2cnc(C3=CCCCC3)cc2c1,5.0,-2.1,.,.
O=C(Nc1ccccc1-c1ccccc1)NC1CC2CCCC(C1)N2CCc1ccccc1 (stereo not given),-11.2,-2.4,0.1,-1.0
C=CCN1C(=O)C(C)S/C1=N\S(=O)(=O)c1ccc(Cl)cc1 (stereo not given),-11.3,-1.1,0.1,-3.1
O=C1c2ccccc2-c2onc3ccc(NCc4ccco4)c1c23,-115.8,147.8*,2.3,1.6
CCOc1ccc(C(=O)Nc2cnn(Cc3ccc(Cl)c(Cl)c3)c2)cc1,72.9*,5.4,0.3,1.1
COc1ccc(NC(=O)c2nc3nccc(C)n3n2)cc1S(=O)(=O)N1CCOCC1,108.5*,-0.1,.,.
CN(N=Nc1ccc([N+](=O)[O-])cc1)c1ccccc1,-49.6,83.7*,0.9,0.5
N#C/C(=C/c1ccc(-c2ccccc2)o1)c1nc(-c2cccs2)cs1,-198.4,158.7*,2.9,3.6
Cc1ccc(NC(=O)c2ccccc2NS(=O)(=O)c2ccc(F)cc2)cc1S(=O)(=O)N1CCCCC1,98.2*,46.4,3.2,6.1
CCOc1ccc(NC(=O)Nc2cc(C(C)C)c(O)cc2C)cc1,33.6,0.7,0.8,0.3
SMILES,CRFBP-R2 block,CRFBP-R2 agonist,TRPML3 ag,TRPN1 ag
CSc1nnc(C)c(/C=C/Nc2ccc(C)cc2)n1,-145.2,105.1*,2.0,3.3
CC(C)NC(=O)c1onc(CSc2ccncc2)c1C(=O)NC(C)C,2.9,-0.3,.,.
Cc1cc(C)cc(OCC(=O)OC/C(O)=C(\C#N)c2nc3ccccc3[nH]2)c1,7.2,-1.1,0.0,0.5
Cc1cc(C)nc(/N=C(\N)Nc2ccc(S(N)(=O)=O)cc2)n1,-9.9,0.8,1.0,0.8
Cc1ccsc1C1NC(=O)c2c(sc3c2CCN(C)C3)N1 (stereo not given),-2.0,65.2*,0.4,0.9
O=C(NC1CCCCC1)NS(=O)(=O)c1ccc2c(c1)CCC2,63.0*,-7.9,.,.
COc1cc(/C=C2/SC(=S)N(Cc3ccccc3)C2=O)cc(Cl)c1O,-134.2,171.3*,.,.
O=c1cc(CN2CCN(Cc3ccccc3)CC2)c2cc(O)ccc2o1,84.6*,-0.2,.,.
CCc1cccc(N(CC(=O)NCc2ccc(F)cc2)C(=O)c2csnn2)c1,3.2,2.3,-0.5,-1.4
O=C(COC(=O)c1cnc(Cl)c(Cl)c1)NCCC1=CCCCC1,86.4*,5.0,-1.2,-0.5
COc1ccc(SC[C@H](Cc2ccccc2)N2CC[C@@H](O)CCC2=O)cc1,-2.1,-0.6,.,.
O=c1cc(-c2ccccc2)nc2c(-c3ccccc3)c(C(F)(F)F)[nH]n12,53.5*,-1.3,-1.0,-2.3
O=C(NCCOc1ccc(F)cc1)C1CCC(=O)N(CCCN2CCOCC2)C1 (stereo not given),-7.6,-1.3,.,.
CC(C)c1cc(-c2cc(C(=O)NCc3ccccc3)on2)nc(NCC2CC2)n1,-39.8,96.0*,.,.
COc1cc([N+](=O)[O-])ccc1-c1ccc(/C=N/NC(N)=O)o1,-52.8,22.8,0.2,1.9
CN1Cc2sc(NC(=S)NC(=O)c3ccccc3)c(C#N)c2CC1(C)C,-70.1,93.1*,4.9,6.6
N/N=C(\c1ccccc1)c1cc(Cl)ccc1N,1.9,-0.4,.,.
O=C1/C(=C\c2cccc([N+](=O)[O-])c2O)SC(=S)N1Cc1ccccc1,77.0*,5.4,.,.
CC1CCN(c2ccc([N+](=O)[O-])cc2C(=O)NCC2CCCO2)CC1 (stereo not given),-6.2,-4.3,.,.
CCOc1ccc(C(=O)Nc2cc(NC(=O)c3ccc(OCC)c(Cl)c3)cc(C(=O)O)c2)cc1Cl,-15.1,21.9,0.8,0.0
Cc1ccc(CNCCCSc2ncccn2)cc1,-6.0,0.6,.,.
O=[N+]([O-])c1ccc(NC(=S)NCCc2ccccc2)cc1,18.6,29.4,12.4*,19.0*
CC1CN(C(=O)c2ccc(NS(=O)(=O)c3cccc(Cl)c3)cc2)CC(C)O1 (stereo not given),-0.7,-1.2,.,.
CC(C)c1ccccc1NC(=O)COC(=O)c1cc([N+](=O)[O-])ccc1N1CCOCC1,26.3,1.5,.,.
N#C/C(N=Nc1ccccc1O)=N\Nc1ccccc1O,97.0*,60.5*,.,.
SMILES,CRFBP-R2 block,CRFBP-R2 agonist,TRPML3 ag,TRPN1 ag
CC1=CC(C)(C)N2C(=O)C3(C(C#N)=C(N)OC4=C3C(=O)CCC4)c3c(C)c(C)cc1c32 (stereo not given),10.0,-0.7,0.1,-0.6
CCCC(=O)OCC(=O)Nc1ccc(OC(F)F)cc1,7.5,-1.9,-0.1,-0.6
CC(NC(=O)C1CCCN1S(=O)(=O)c1cccc2nsnc12)c1ccccc1 (stereo not given),76.1*,-2.9,.,.
Cc1ccc(C(c2sc3ncnn3c2O)N2CCC(C)CC2)cc1 (stereo not given),-18.4,0.1,0.1,-0.6
COC(=O)C1C(c2ccccc2)C(C(=O)OCc2ccco2)C1c1ccccc1 (stereo not given),59.0*,1.5,-0.4,-1.3
CCN(CC)CCOC(=O)C(Cc1ccco1)Cc1cccc2ccccc12 (stereo not given),52.4*,-0.9,.,.
CCOC(=O)c1cnc(-c2ccccc2)nc1N1CC(C)OC(C)C1 (stereo not given),-2.9,0.7,0.2,-1.7
COc1ccc(S(=O)(=O)N2CCCC(C(=O)NCc3ccc(F)cc3)C2)cc1 (stereo not given),-3.6,-0.3,.,.
O=C(NCC1CCCO1)c1cccc2c1C(=O)c1ccc(N3CCC(Cc4ccccc4)CC3)cc1S2(=O)=O (stereo not given),-16.4,83.4*,.,.

# From PubChem BioAssay
